According to ChEMBL document CHEMBL2417380, “Synthesis, pharmacological assessment, and molecular modeling of 6-chloro-pyridonepezils: new dual AChE inhibitors as potential drugs for the treatment of Alzheimer's disease” (Eur J Med Chem, 2013):

Legend:
Cholinesterase [1] = target: T1, Cholinesterase (Homo sapiens, UniProt P06276); assay: Ratio of donepezil IC50 to compound IC50 for human plasma BuChE
Homo sapiens = species: Homo sapiens; assay: Selectivity index, ratio of IC50 for human plasma BuChE to IC50 for purified human erythrocyte AChE
How it was run: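 Index computed as hBuChE IC50 divided by hAChE IC50. Both IC50s come from the Ellman assay in 100 mM phosphate buffer, pH 8.0, at 30 °C, read at 412 nm with DTNB 0.2 mM. AChE was purified from human erythrocytes with acetylthiocholine substrate; BuChE came from human serum with butyrylthiocholine substrate, each substrate at 0.4 mM.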

[2] = Permeability of the compound at 1 mg/ml after 4 hrs by PAMPA; type: ADME; details: read-out: permeability
How it was run: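 PAMPA-BBB: donor filter impregnated with porcine brain lipid in dodecane (20 mg/mL). Compound dissolved in PBS (pH 7.4)/ethanol (7:3) and filtered before loading into the donor wells. The acceptor wells held PBS/ethanol (7:3). Incubated undisturbed 4 h at 25 °C. Acceptor concentration measured by UV at five wavelengths, in four wells, over at least three independent runs; mean (SD).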

Cholinesterase [3] = target: T1, Cholinesterase; assay: Inhibition of human plasma BuChE using butyrylthiocholine as substrate by Ellman's method
How it was run: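 Ellman spectrophotometric assay with BuChE from human serum in 100 mM phosphate buffer, pH 8.0, at 30 °C. Butyrylthiocholine (0.4 mM) was the substrate and DTNB 0.2 mM. Absorbance change at 412 nm gave IC50 as the concentration giving 50% inhibition. Values are mean ± s.e.m. of at least three experiments run in quadruplicate.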

Acetylcholinesterase = Acetylcholinesterase (Homo sapiens, UniProt P22303); assay: Inhibition of purified human erythrocyte AChE using […] as substrate by Ellman's method
Sequence of Acetylcholinesterase (P22303 whole entry): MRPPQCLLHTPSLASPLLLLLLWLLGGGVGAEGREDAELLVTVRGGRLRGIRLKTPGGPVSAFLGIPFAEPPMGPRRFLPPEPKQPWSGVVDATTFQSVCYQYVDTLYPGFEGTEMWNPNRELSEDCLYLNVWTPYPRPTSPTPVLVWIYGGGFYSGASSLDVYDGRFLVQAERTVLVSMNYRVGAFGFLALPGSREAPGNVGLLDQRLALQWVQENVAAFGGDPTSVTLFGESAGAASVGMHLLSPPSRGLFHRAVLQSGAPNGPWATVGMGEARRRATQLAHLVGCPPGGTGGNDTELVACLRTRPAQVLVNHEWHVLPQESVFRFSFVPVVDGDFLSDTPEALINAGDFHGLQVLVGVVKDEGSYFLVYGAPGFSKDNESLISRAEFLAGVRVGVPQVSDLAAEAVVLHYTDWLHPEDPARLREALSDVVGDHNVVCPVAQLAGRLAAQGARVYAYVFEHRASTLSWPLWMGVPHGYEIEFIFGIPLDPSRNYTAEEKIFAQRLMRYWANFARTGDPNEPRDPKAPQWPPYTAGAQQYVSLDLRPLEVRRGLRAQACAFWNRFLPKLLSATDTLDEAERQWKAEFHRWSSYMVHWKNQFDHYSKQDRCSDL

T1 sequence (P06276 whole entry): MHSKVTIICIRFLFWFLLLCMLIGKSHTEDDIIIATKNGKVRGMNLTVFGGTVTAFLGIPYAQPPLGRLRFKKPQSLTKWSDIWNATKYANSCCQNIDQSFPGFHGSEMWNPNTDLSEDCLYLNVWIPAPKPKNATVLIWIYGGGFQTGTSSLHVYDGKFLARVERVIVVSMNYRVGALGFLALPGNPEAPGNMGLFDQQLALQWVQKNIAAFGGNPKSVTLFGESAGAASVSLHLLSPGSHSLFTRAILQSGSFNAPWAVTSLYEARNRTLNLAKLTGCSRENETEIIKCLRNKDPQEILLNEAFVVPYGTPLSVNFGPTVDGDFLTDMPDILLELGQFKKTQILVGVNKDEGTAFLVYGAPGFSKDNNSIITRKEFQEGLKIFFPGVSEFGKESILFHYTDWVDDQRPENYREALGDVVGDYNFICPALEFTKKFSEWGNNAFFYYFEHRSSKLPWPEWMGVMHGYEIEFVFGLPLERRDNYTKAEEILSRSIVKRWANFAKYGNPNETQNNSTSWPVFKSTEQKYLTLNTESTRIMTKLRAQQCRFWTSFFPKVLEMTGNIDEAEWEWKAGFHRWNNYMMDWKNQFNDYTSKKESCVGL

SMILES	Ratio IC50 (Cholinesterase [1])	Ratio IC50 (Homo sapiens)	Papp at 4 h, 1 mg/ml [2] [×10⁻⁶ cm/s]	IC50 (Cholinesterase [3]) [µM]	IC50 (Acetylcholinesterase) [µM]
N#Cc1cc(C#N)c(NCCC2CCN(Cc3ccccc3)CC2)nc1Cl	5	1.52	8.52	0.47	0.31
N#Cc1cc(C#N)c(NC2CCN(Cc3ccccc3)CC2)nc1Cl			7.39	> 10	5.35
N#Cc1c(NCCC2CCN(Cc3ccccc3)CC2)nc(NCCC2CCN(Cc3ccccc3)CC2)c(C#N)c1-c1ccccc1				> 10	9.77
N#Cc1c(Cl)nc(NCCC2CCN(Cc3ccccc3)CC2)c(C#N)c1-c1ccccc1				> 10	4.4
N#Cc1c(Cl)nc(NC2CCN(Cc3ccccc3)CC2)c(C#N)c1-c1ccccc1				> 10	9.43
N#Cc1cc(C#N)c(NC2CCN(Cc3ccccc3)CC2)nc1NC1CCN(Cc2ccccc2)CC1			5	> 10	7.3
N#Cc1cc(C#N)c(NCCCCC2CCN(Cc3ccccc3)CC2)nc1Cl		625	6.99	8.13	0.013
N#Cc1cc(C#N)c(NCCCC2CCN(Cc3ccccc3)CC2)nc1Cl		155	5.98	8.39	0.054
N#Cc1c(Cl)nc(NCCCCC2CCN(Cc3ccccc3)CC2)c(C#N)c1-c1ccccc1		181	10.3	5.62	0.031
N#Cc1c(Cl)nc(NCCCC2CCN(Cc3ccccc3)CC2)c(C#N)c1-c1ccccc1		2.43	10.1	9.41	3.86
